Published values of several laboratories.
Compare with care: the assays were run in different laboratories.
Organism: Staphylococcus aureus
Read-out: microbial growth

| SMILES | test | system | setting | MIC |
| --- | --- | --- | --- | --- |
| Clc1ccc(-c2nc3ccccc3[nH]2)cc1Cl | broth dilution | ATCC43300 MRSA | drug-resistant strain | 64 µg/mL |
| COC(=O)c1cc(-c2cccc(NC(=O)Nc3cc(OC)ccc3OC)c2)on1 | broth dilution | ATCC29213 |  | > 64 µg/mL |
| CNC(=O)c1cc(Oc2ccc(NC(=O)Nc3cccc(C(F)(F)F)c3)cc2)ccn1 |  | NCTC8325 |  | > 100 µM |
| COC(=O)c1cc(-c2cccc(NC(=S)Nc3cc(C(F)(F)F)cc(C(F)(F)F)c3)c2)on1 | broth dilution | ATCC29213 |  | 8 to 16 µg/mL |
| C/C(=C\C(=O)OCCCCCCCCC(=O)O)C[C@@H]1OC[C@H](C[C@@H]2O[C@H]2[C@@H](C)[C@H](C)O)[C@@H](O)[C@H]1O |  | MRSA | drug-resistant strain | 0.5 µM |
| COc1cccc(OC)c1C(=O)N[C@@H]1C(=O)N2[C@@H]1SC(C)(C)[C@@H]2C(=O)O |  | ATCCBAA41 | drug-resistant strain, clinical isolate | > 64 µg/mL |
| CN[C@H](CC(C)C)C(=O)N[C@H]1C(=O)N[C@@H](CC(N)=O)C(=O)N[C@H]2C(=O)N[C@H]3C(=O)N[C@H](C(=O)N[C@H](C(=O)O)c4cc(O)cc(O)c4-c4cc3ccc4O)[C@H](O)c3ccc(c(Cl)c3)Oc3cc2cc(c3O[C@@H]2O[C@H](CO)[C@@H](O)[C@H](O)[C@H]2O[C@H]2C[C@](C)(N)[C@H](O)[C@H](C)O2)Oc2ccc(cc2Cl)[C@H]1O |  | MRSA |  | 8 µg/mL |
| CC1=C(C(=O)O)N2C(=O)[C@@H](NC(=O)[C@H](N)C3=CCC=CC3)[C@H]2SC1 |  | USA300 |  | 128 µg/mL |
| COC(=O)c1cc(-c2cccc(NC(=O)Nc3ccc(F)cc3F)c2)on1 | broth dilution | ATCC29213 |  | > 64 µg/mL |
| Oc1cc(Cl)ccc1Oc1ccc(Cl)cc1Cl |  |  |  | 1.8 µg/mL |
| CN[C@H](CC(C)C)C(=O)N[C@H]1C(=O)N[C@@H](CC(N)=O)C(=O)N[C@H]2C(=O)N[C@H]3C(=O)N[C@H](C(=O)N[C@H](C(=O)O)c4cc(O)cc(O)c4-c4cc3ccc4O)[C@H](O)c3ccc(c(Cl)c3)Oc3cc2cc(c3O[C@@H]2O[C@H](CO)[C@@H](O)[C@H](O)[C@H]2O[C@H]2C[C@](C)(N)[C@H](O)[C@H](C)O2)Oc2ccc(cc2Cl)[C@H]1O |  | USA300 |  | 1 µg/mL |
| COC(=O)c1cc(-c2cccc(NC(=S)Nc3ccc(C#N)cc3)c2)on1 | broth dilution | ATCC29213 |  | > 64 µg/mL |
| Cc1ccc2nc(-c3cccc(O)c3)[nH]c2c1 | broth dilution | ATCC43300 MRSA | drug-resistant strain | 64 µg/mL |
| Cc1cccc2nc(-c3ccc([N+](=O)[O-])o3)[nH]c12 | broth dilution | ATCC700699 MRSA | drug-resistant strain | 2 µg/mL |
| O=[N+]([O-])c1cccc(-c2nc3ccccc3[nH]2)c1 | broth dilution | ATCC43300 MRSA | drug-resistant strain | 64 µg/mL |
| COC(=O)c1cc(Oc2ccc(NC(=O)Nc3ccc(Cl)c(C(F)(F)F)c3)cc2)ccn1 |  | NCTC8325 |  | 3 µM |
| Clc1ccc(Cn2c(-c3ccc(Cl)cc3)nc3ccccc32)cc1 | broth dilution | ATCC43300 MRSA | drug-resistant strain | 16 µg/mL |
| COC(=O)c1cc(-c2cccc(NC(=S)Nc3ccccc3)c2)on1 | broth dilution | ATCC29213 |  | > 64 µg/mL |

| SMILES | test | system | setting | MIC |
| --- | --- | --- | --- | --- |
| CCCC(=O)CP(=O)(O)O |  | ATCC33591 MRSA | drug-resistant strain | > 200 µg/mL |
| CC1(C)S[C@@H]2[C@H](NC(=O)[C@H](N)c3ccccc3)C(=O)N2[C@H]1C(=O)O |  | USA300 |  | 64 µg/mL |
| CNC(=O)c1cc(Oc2ccc(NC(=S)Nc3ccc(Cl)c(C(F)(F)F)c3)cc2)ccn1 |  | NCTC8325 |  | 10 µM |
| Cc1ccc2nc(-c3c(F)cccc3Cl)[nH]c2c1 | broth dilution | ATCC43300 MRSA | drug-resistant strain | 64 µg/mL |
| COC(=O)c1cc(-c2cccc(NC(=S)Nc3ccc(F)cc3)c2)on1 | broth dilution | ATCC29213 |  | > 64 µg/mL |
| CN[C@H](CC(C)C)C(=O)N[C@H]1C(=O)N[C@@H](CC(N)=O)C(=O)N[C@H]2C(=O)N[C@H]3C(=O)N[C@H](C(=O)N[C@H](C(=O)O)c4cc(O)cc(O)c4-c4cc3ccc4O)[C@H](O)c3ccc(c(Cl)c3)Oc3cc2cc(c3O[C@@H]2O[C@H](CO)[C@@H](O)[C@H](O)[C@H]2O[C@H]2C[C@](C)(N)[C@H](O)[C@H](C)O2)Oc2ccc(cc2Cl)[C@H]1O | broth dilution | ATCCBAA44 | drug-resistant strain | 1 µg/mL |
| Clc1ccc(-c2nc3ccccc3[nH]2)cc1 | broth dilution | ATCC43300 MRSA | drug-resistant strain | 128 µg/mL |
| COC(=O)c1cc(-c2cccc(NC(=O)Nc3ccc(Cl)c(C(F)(F)F)c3)c2)on1 | broth dilution | ATCC29213 |  | > 64 µg/mL |
| CCCCCCCCCCCCCCCC(=O)CP(=O)(O)O |  | ATCC33591 MRSA | drug-resistant strain | 100 µg/mL |
| CC1(C)CC[C@]2(C(=O)O)CC[C@]3(C)C(=CC[C@@H]4[C@@]5(C)CC[C@H](O)C(C)(C)[C@@H]5CC[C@]43C)[C@@H]2C1 |  | USA400 |  | 256 µg/mL |
| C=C(NC(=O)C(=C)NC(=O)c1csc(C2=N[C@@H]3c4csc(n4)[C@H]4NC(=O)c5csc(n5)[C@H]([C@](C)(O)[C@@H](C)O)NC(=O)[C@H]5CSC(=N5)/C(=C/C)NC(=O)[C@H]([C@@H](C)O)NC(=O)c5csc(n5)[C@]3(CC2)NC(=O)[C@H](C)NC(=O)C(=C)NC(=O)[C@H](C)NC(=O)[C@H]([C@@H](C)CC)N[C@@H]2C=Cc3c([C@H](C)O)cc(nc3[C@H]2O)C(=O)O[C@@H]4C)n1)C(N)=O |  | MRSA |  | 0.12 µg/mL |
| COC(=O)c1cc(-c2cccc(NC(=O)Nc3ccc(OC)cc3)c2)on1 | broth dilution | ATCC29213 |  | > 64 µg/mL |
| CN[C@H](CC(C)C)C(=O)N[C@H]1C(=O)N[C@@H](CC(N)=O)C(=O)N[C@H]2C(=O)N[C@H]3C(=O)N[C@H](C(=O)N[C@H](C(=O)O)c4cc(O)cc(O)c4-c4cc3ccc4O)[C@H](O)c3ccc(c(Cl)c3)Oc3cc2cc(c3O[C@@H]2O[C@H](CO)[C@@H](O)[C@H](O)[C@H]2O[C@H]2C[C@](C)(N)[C@H](O)[C@H](C)O2)Oc2ccc(cc2Cl)[C@H]1O | broth dilution | 25923 |  | 0.78 µM |
| c1ccc(CCOC2CCCc3c2[nH]c2ccccc32)cc1 (stereo not drawn) | broth dilution | VISA |  | > 16 µg/mL |
| Cc1ccc2nc(-c3ccco3)n(Cc3ccccc3)c2c1 | broth dilution | ATCC43300 MRSA | drug-resistant strain | 128 µg/mL |
| CC[C@H](C)C[C@H](C)CCCCCCCCC(=O)N[C@H]1C[C@@H](O)[C@@H](NCCN)NC(=O)[C@@H]2[C@@H](O)CCN2C(=O)[C@H]([C@H](O)CCN)NC(=O)[C@H]([C@H](O)[C@@H](O)c2ccc(O)cc2)NC(=O)[C@@H]2C[C@@H](O)CN2C(=O)[C@H]([C@@H](C)O)NC1=O | broth dilution | MB2865 |  | > 128 µg/mL |
| O=[N+]([O-])c1ccc(-c2nc3ccccc3n2Cc2ccccc2)cc1 | broth dilution | ATCC43300 MRSA | drug-resistant strain | 4 µg/mL |
| C=CCCCCCCCCC(=O)C(F)(F)P(=O)(O)O |  | ATCC33591 MRSA | drug-resistant strain | > 200 µg/mL |
